Assays:
K562 = experiment: Antiproliferative activity against human K562 cells assessed as growth inhibition after 72 hrs by MTT assay; type: functional, cell-based; settings: K562, 72 h
Outline: (§1)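 MTT proliferation assay on human K562 leukaemia, MCF-7 breast adenocarcinoma, Bel-7402 hepatocellular carcinoma and MGC-803 gastric cancer cells. Drug exposure 72 h. IC50 is the concentration inhibiting 50% of cell growth. Means ± SD, n = 3.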

MCF7 = experiment: Antiproliferative activity against human MCF7 cells assessed as growth inhibition after 72 hrs by MTT assay; type: functional, cell-based; settings: MCF7, 72 h; outline: as §1
MGC-803 = experiment: Antiproliferative activity against human MGC803 cells assessed as growth inhibition after 72 hrs by MTT assay; type: functional, cell-based; settings: MGC-803, 72 h; outline: as §1
[1] = Antiproliferative activity against human Bel7402 cells assessed as growth inhibition after 72 hrs by MTT assay; type: functional, cell-based; settings: Bel-7402, 72 h; outline: as §1
[2] = Cell cycle arrest in human Bel7402 cells assessed as cells at G1 phase at 0.125 uM after 48 hrs by propidium iodide staining-based flow cytometric analysis (reference value: 39.66%); type: functional; settings: Bel-7402
[3] = Anticancer activity against ABCG2-overexpressing human NCI-H460/MX20 cells by MTT assay; type: functional, cell-based
Outline: (§2)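 MTT cytotoxicity run on paired parental and transporter-overexpressing lines: SW620 vs ABCB1-overexpressing SW620/AD300, and NCI-H460 vs ABCG2-overexpressing NCI-H460/MX20. IC50 is the concentration inhibiting 50% of cell growth. Concentrations tested up to 100 μM.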

[4] = Cytotoxicity against human L02 cells by MTT assay; type: cell-based
Outline: (§3)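 Toxicity compared on human normal liver L-02 cells and human liver cancer Bel-7402 cells run side by side. Survival curves by MTT after 72 h treatment. IC50 is the concentration inhibiting 50% of cell growth.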

Bel-7402 [5] = experiment: Induction of apoptosis in human Bel7402 cells assessed as necrotic cells after 48 hrs at 0.5 uM by Annexin V/propidium iodide staining-based flow cytometric analysis (reference value: 1.99%); type: functional
[6] = Anticancer activity against human Bel7402 cells assessed as growth inhibition by MTT assay; type: functional, cell-based; settings: Bel-7402; outline: as §3
[7] = Cell cycle arrest in human Bel7402 cells assessed as cells at S phase at 0.5 uM after 48 hrs by propidium iodide staining-based flow cytometric analysis (reference value: 40.82%); type: functional; settings: Bel-7402
Bel-7402 [8] = experiment: Induction of apoptosis in human Bel7402 cells assessed as necrotic cells after 48 hrs at 0.125 uM by Annexin V/propidium iodide staining-based flow cytometric analysis (reference value: 1.99%); type: functional
[9] = Cell cycle arrest in human Bel7402 cells assessed as cells at G2 phase at 0.125 uM after 48 hrs by propidium iodide staining-based flow cytometric analysis (reference value: 19.52%); type: functional; settings: Bel-7402
Bel-7402 [10] = experiment: Induction of apoptosis in human Bel7402 cells assessed as early apoptotic cells after 48 hrs at 0.25 uM by Annexin V/propidium iodide staining-based flow cytometric analysis (reference value: 0.64%); type: functional
Bel-7402 [11] = experiment: Selectivity index, ratio of IC50 for human L02 cells to ratio of IC50 for human Bel-7402 cells; type: functional
Outline: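 Selectivity index is IC50 on normal L-02 liver cells divided by IC50 on Bel-7402 tumour cells. Both IC50 values come from MTT survival curves after 72 h exposure.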

[12] = Cell cycle arrest in human Bel7402 cells assessed as cells at S phase at 0.125 uM after 48 hrs by propidium iodide staining-based flow cytometric analysis (reference value: 40.82%); type: functional; settings: Bel-7402
[13] = Cell cycle arrest in human Bel7402 cells assessed as cells at G1 phase at 0.5 uM after 48 hrs by propidium iodide staining-based flow cytometric analysis (reference value: 39.66%); type: functional; settings: Bel-7402
[14] = Cell cycle arrest in human Bel7402 cells assessed as cells at G2 phase at 0.25 uM after 48 hrs by propidium iodide staining-based flow cytometric analysis (reference value: 19.52%); type: functional; settings: Bel-7402
Bel-7402 [15] = experiment: Induction of apoptosis in human Bel7402 cells assessed as viable cells after 48 hrs at 0.125 uM by Annexin V/propidium iodide staining-based flow cytometric analysis (reference value: 92.80%); type: functional; settings: Bel-7402, 48 h, read-out: Activity
NCI-H460 = experiment: Anticancer activity against human NCI-H460 cells by MTT assay; type: functional, cell-based; outline: as §2
Bel-7402 [16] = experiment: Induction of apoptosis in human Bel7402 cells assessed as viable cells after 48 hrs at 0.5 uM by Annexin V/propidium iodide staining-based flow cytometric analysis (reference value: 92.80%); type: functional; settings: Bel-7402, 48 h, read-out: Activity
Bel-7402 [17] = experiment: Induction of apoptosis in human Bel7402 cells assessed as late apoptotic cells after 48 hrs at 0.25 uM by Annexin V/propidium iodide staining-based flow cytometric analysis (reference value: 5.21%); type: functional
[18] = Cell cycle arrest in human Bel7402 cells assessed as cells at G1 phase at 0.25 uM after 48 hrs by propidium iodide staining-based flow cytometric analysis (reference value: 39.66%); type: functional; settings: Bel-7402
[19] = Anticancer activity against ABCB1-overexpressing human SW620/AD300 cells by MTT assay; type: functional, cell-based; settings: SW-620; outline: as §2
Bel-7402 [20] = experiment: Induction of apoptosis in human Bel7402 cells assessed as viable cells after 48 hrs at 0.25 uM by Annexin V/propidium iodide staining-based flow cytometric analysis (reference value: 92.80%); type: functional; settings: Bel-7402, 48 h, read-out: Activity
Bel-7402 [21] = experiment: Induction of apoptosis in human Bel7402 cells assessed as necrotic cells after 48 hrs at 0.25 uM by Annexin V/propidium iodide staining-based flow cytometric analysis (reference value: 1.99%); type: functional
Bel-7402 [22] = experiment: Induction of apoptosis in human Bel7402 cells assessed as late apoptotic cells after 48 hrs at 0.5 uM by Annexin V/propidium iodide staining-based flow cytometric analysis (reference value: 5.21%); type: functional
Bel-7402 [23] = experiment: Induction of apoptosis in human Bel7402 cells assessed as early apoptotic cells after 48 hrs at 0.5 uM by Annexin V/propidium iodide staining-based flow cytometric analysis (reference value: 0.64%); type: functional
Bel-7402 [24] = experiment: Induction of apoptosis in human Bel7402 cells assessed as late apoptotic cells after 48 hrs at 0.125 uM by Annexin V/propidium iodide staining-based flow cytometric analysis (reference value: 5.21%); type: functional
Bel-7402 [25] = experiment: Induction of apoptosis in human Bel7402 cells after 48 hrs by Annexin V/propidium iodide staining-based flow cytometric analysis; type: functional, cell-based
[26] = Cell cycle arrest in human Bel7402 cells assessed as cells at G2 phase at 0.5 uM after 48 hrs by propidium iodide staining-based flow cytometric analysis (reference value: 19.52%); type: functional; settings: Bel-7402
Bel-7402 [27] = experiment: Induction of apoptosis in human Bel7402 cells assessed as early apoptotic cells after 48 hrs at 0.125 uM by Annexin V/propidium iodide staining-based flow cytometric analysis (reference value: 0.64%); type: functional
[28] = Cell cycle arrest in human Bel7402 cells assessed as cells at S phase at 0.25 uM after 48 hrs by propidium iodide staining-based flow cytometric analysis (reference value: 40.82%); type: functional; settings: Bel-7402
SW-620 = experiment: Anticancer activity against human SW620 cells by MTT assay; type: functional, cell-based; outline: as §2

Work on C=C1C(=O)[C@]23[C@H](OC(=O)[C@H](Cc4ccc(N(CCCl)CCCl)cc4)NC=O)[C@H]1CC[C@H]2[C@@]12CO[C@@]3(O)[C@@H](O)[C@@H]1C(C)(C)CC[C@@H]2O yielded an IC50 (K562) of 7.03 µM, an IC50 (MCF7) of 14.6 µM and an IC50 (MGC-803) of 7.1 µM. It also gave an IC50 [1] of 3.84 µM.

C=C1C(=O)[C@]23[C@H](OC(=O)CCCc4ccc(N(CCCl)CCCl)cc4)[C@H]1CC[C@H]2[C@@]12CO[C@@]3(O)[C@@H](O)[C@@H]1C(C)(C)CCC2=O gave an IC50 (K562) of 2.37 µM, an IC50 (MCF7) of 2.25 µM and an IC50 (MGC-803) of 3.95 µM. It also gave an IC50 [1] of 2.53 µM.

Work on C=C1C(=O)[C@]23[C@H](OC(=O)CCCC(=O)N[C@@H](Cc4ccc(N(CCCl)CCCl)cc4)C(=O)OC)[C@H]1CC[C@H]2[C@@]12CO[C@@]3(O)[C@@H](O)[C@@H]1C(C)(C)CC[C@@H]2O yielded an IC50 (K562) of 5.74 µM, an IC50 (MCF7) of 12.9 µM and an IC50 (MGC-803) of 6.92 µM. The IC50 [1] was 7.91 µM.

For C=C1C(=O)[C@]23[C@H](OC(=O)c4ccc(N(CCCl)CCCl)cc4)[C@H]1CC[C@H]2[C@@]12CO[C@@]3(O)[C@@H](O)[C@@H]1C(C)(C)CC[C@@H]2O, the Activity [2] was 45.6%, the IC50 [3] was 2.91 µM and the IC50 [4] was 4.03 µM. It also gave an Activity (Bel-7402 [5]) of 1.29%, an IC50 [6] of 0.5 µM and an Activity [7] of 43.6%. For the same compound, the Activity (Bel-7402 [8]) was 2.12%, the Activity [9] was 13% and the Activity (Bel-7402 [10]) was 3.14%. For the same compound, the “Ratio IC50” value (Bel-7402 [11]) was 8.06, the Activity [12] was 41.3% and the Activity [13] was 52%. The Activity [14] was 9.98%, the IC50 (K562) was 1.12 µM and the viability at 0.125 µM (Bel-7402 [15]) was 87.1%. It also gave an IC50 (NCI-H460) of 2.35 µM, a viability at 0.5 µM (Bel-7402 [16]) of 50.7% and an Activity (Bel-7402 [17]) of 19.85%. It also gave an IC50 (MCF7) of 0.68 µM, an Activity [18] of 45.2% and an IC50 [19] of 1.86 µM. The viability at 0.25 µM (Bel-7402 [20]) was 75.8%, the Activity (Bel-7402 [21]) was 1.23% and the IC50 (MGC-803) was 1.09 µM. It also gave an Activity (Bel-7402 [22]) of 37.51%, an Activity (Bel-7402 [23]) of 10.53% and an Activity (Bel-7402 [24]) of 10.77%. The Activity (Bel-7402 [25]) was “Dose-dependent effect”, the Activity [26] was 4.46% and the Activity (Bel-7402 [27]) was 1.11%. The Activity [28] was 44.8%, the IC50 (SW-620) was 1.96 µM and the IC50 [1] was 0.5 µM.

With C=C1C(=O)[C@]23[C@H](OC(=O)[C@H](Cc4ccc(N(CCCl)CCCl)cc4)NC(=O)OC(C)(C)C)[C@H]1CC[C@H]2[C@@]12CO[C@@]3(O)[C@@H](O)[C@@H]1C(C)(C)CC[C@@H]2O the IC50 (K562) was 1.41 µM, the IC50 (MCF7) was 3.22 µM and the IC50 (MGC-803) was 6.72 µM. For the same compound, the IC50 [1] was 2.36 µM.

For C=C1C(=O)[C@]23[C@H](OC(=O)c4ccc(N(CCCl)CCCl)cc4)[C@H]1CC[C@H]2[C@@]12CO[C@@]3(O)[C@@H](O)[C@@H]1C(C)(C)CCC2=O, the IC50 (K562) was 1.17 µM, the IC50 (MCF7) was 0.67 µM and the IC50 (MGC-803) was 1.6 µM. It also gave an IC50 [1] of 0.9 µM.

Work on C=C1C(=O)[C@]23[C@H](O)[C@H]1CC[C@H]2[C@@]12CO[C@]3(O)[C@@H](O)[C@@H]1C(C)(C)CC[C@@H]2O [ORIDONIN] yielded an IC50 [3] of 21.7 µM, an IC50 [4] of 17.8 µM and an IC50 [6] of 7.48 µM. For the same compound, the “Ratio IC50” value (Bel-7402 [11]) was 2.38, the IC50 (NCI-H460) was 17.1 µM and the IC50 [19] was 4.67 µM. It also gave an IC50 (SW-620) of 6.26 µM.
